Screens deposited in PubChem by several laboratories.
ABCB6 inh 2 – ABCB6 transporter inhibitors, primary screen, K562-ABCB6 cells, flow cytometry, MLPCN library; K562-ABCB6 porphyrin accumulation, 1 h; stronger effect = lower value; ATP-binding cassette sub-family B member 6 (Homo sapiens), Q9NP58; 0.19% of 360,000 active; fluorescence ratio to DMSO, % at 10 µM;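 active = fluorescence ratio to DMSO below 75%, the collection mean minus 3 SD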;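 also: signal is porphyrin accumulated inside mitochondria; lower ratio means ABCB6 inhibition with less porphyrin fluorescence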
Target sequence (Q9NP58 whole entry, looked up): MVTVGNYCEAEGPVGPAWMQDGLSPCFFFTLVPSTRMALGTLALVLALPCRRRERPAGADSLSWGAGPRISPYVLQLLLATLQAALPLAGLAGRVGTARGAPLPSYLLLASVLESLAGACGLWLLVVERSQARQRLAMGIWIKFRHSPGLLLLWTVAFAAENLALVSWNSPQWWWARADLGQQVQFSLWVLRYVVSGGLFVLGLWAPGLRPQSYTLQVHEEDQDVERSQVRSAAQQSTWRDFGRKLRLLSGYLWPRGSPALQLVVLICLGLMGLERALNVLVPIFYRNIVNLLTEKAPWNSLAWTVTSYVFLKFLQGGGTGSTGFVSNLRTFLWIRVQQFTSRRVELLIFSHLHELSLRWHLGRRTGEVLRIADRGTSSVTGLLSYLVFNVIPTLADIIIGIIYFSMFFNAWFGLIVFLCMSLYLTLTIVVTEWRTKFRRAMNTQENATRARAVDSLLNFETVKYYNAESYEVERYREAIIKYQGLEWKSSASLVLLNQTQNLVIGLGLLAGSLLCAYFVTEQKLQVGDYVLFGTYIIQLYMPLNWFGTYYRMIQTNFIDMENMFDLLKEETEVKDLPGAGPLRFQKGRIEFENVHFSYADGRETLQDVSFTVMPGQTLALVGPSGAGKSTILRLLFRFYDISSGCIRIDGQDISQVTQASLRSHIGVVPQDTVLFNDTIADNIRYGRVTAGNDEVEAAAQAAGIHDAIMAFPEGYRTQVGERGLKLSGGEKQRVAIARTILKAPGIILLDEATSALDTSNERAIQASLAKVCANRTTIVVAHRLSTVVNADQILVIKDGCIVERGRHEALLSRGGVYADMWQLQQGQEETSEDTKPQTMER
Granule exo inh – LAMP-1 surface exposure blockers, TALL-104 cells – cell-based, flow cytometry, MLPCN library, primary screen; 0.66% of 360,000 active; inhibition, % at 10 µM; TALL-104 LAMP-1 surface exposure; cells stimulated with thapsigargin and PMA;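 active = inhibition above about 55%, limit read from the data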
DAGLB inh – DAGLB lipase inhibitors, primary screen, biochemical, fluorescence, HTS. Diacylglycerol lipase-beta (Homo sapiens), Q8NCG7. HEK293T DAGLB membrane lysate, EnzChek fluorogenic substrate. inhibition, % at 5.17 µM. 0.059% of 340,000 active; in the data active = inhibition above about 34%
VLA-4 inh – inhibition in human VLA-4 binding assay, primary screen, VLA-4 allosteric modulator project, MLPCN library, flow cytometry, VLA-4 expressing cells | Integrin alpha-4 (Homo sapiens), P13612 | ligand binding flow cytometry | AID 2557, 2010 | 0.2% of 330,000 active | inhibition, % (about 7 µM as worked out from the volumes in the protocol); in the data active = inhibition above about 50%
FGF22 binding – binders of human FGF22 protein, primary screen, FGF22 synaptogenesis inhibitor project, biophysical, thermal shift, single point. activity (Tm shift, normalised), % at 9.99 µM. recombinant FGF22 thermal shift, SYPRO orange fluorescence; percent of sucrose octasulfate shift, DMSO zero. 1.5% of 340,000 active. Fibroblast growth factor 22 (Homo sapiens), Q9HCT0. AID 651658, 2012;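 active = mean Tm shift, scaled 0 neutral to 100 positive control, at about 1.3% or above, every replicate too, limit read from the data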
MT1-MMP act inh – blockers of MT1-MMP proenzyme processing, primary screen, HT1080 RFP-PRO-GFP cells, GFP/RFP fluorescence; AID 651647, 2012; Matrix metalloproteinase-14 (Homo sapiens), P50281; GFP/RFP ratio fluorescence, overnight; percent of plate control window, DMSO zero; 0.061% of 360,000 active; GFP/RFP ratio change, % at 20 µM;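 active = GFP/RFP ratio change of at least 30% with cell ATP level not reduced by more than half and red fluorescence within 50% of control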
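Assay system: HT1080 cells carrying an RFP-PRO-GFP reporter | Dosing: Single dose of 20 µM compound, 1% DMSO final | Incubation: Cells overnight before dosing, compound overnight, 37 °C, 5% CO2 | Evaluation: GFP/RFP fluorescence ratio | Control set: DMSO and RFP-L50D-GFP cell wells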
ABCB6 inh CP1 – ABCB6 transporter inhibitors, confirmation, K562-ABCB6 cells, flow cytometry, cherry pick 1; ratio response (% of DMSO), % at 10 µM; 700 tested, under 10 active; shares compounds with ABCB6 inh 2; K562-ABCB6 porphyrin accumulation, 1 h; stronger effect = lower value; AID 602430, 2012;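 active = repeat-averaged ratio response below 75% of DMSO, the collection mean minus 3 SD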;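 also: median porphyrin fluorescence at 575 nm with 488 nm excitation from mitochondria; lower ratio means less porphyrin signal so ABCB6 inhibition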
Numbers stand for hits. Sampled rows, rich in hits. Any-hit rate of the full collection: about 2%.

How did CCC(c1nc2ccccc2[nH]1)n1c(C)nc2ccccc21 (stereo not given) do in these assays?
FGF22 binding: inactive

What do the screens show for `Cc1cc(C)c(C#N)c(N2CCN(Cc3ccccc3)CC2)n1`?
ABCB6 inh 2: 47.0; Granule exo inh: inactive; DAGLB inh: inactive; VLA-4 inh: inactive; MT1-MMP act inh: inactive; ABCB6 inh CP1: inactive

What do the screens show for `C[C@@H]1CN([C@@H](C)CO)C(=O)c2cccc(NC(=O)C3CCCCC3)c2O[C@@H]1CN(C)C(=O)Nc1ccc(F)cc1`?
FGF22 binding: inactive

Results for COc1ccc(NC(=O)c2ccccc2NC(=O)CSc2ccc(C)cc2)cc1 ?
ABCB6 inh 2: 58; Granule exo inh: inactive; DAGLB inh: inactive; VLA-4 inh: inactive; FGF22 binding: inactive; MT1-MMP act inh: inactive; ABCB6 inh CP1: inactive

What do the screens show for `CC(C)(C(=O)N1CCC1(C)C(=O)NS(=O)(=O)c1cccc(Cl)c1)c1ccccc1` (stereo not given)?
ABCB6 inh 2: inactive; Granule exo inh: inactive; FGF22 binding: inactive; MT1-MMP act inh: inactive; ABCB6 inh CP1: inactive

Results for COc1ccc(CCCNC(=O)C2(C)Cc3c(-c4ccc(C(N)=O)cc4)ccnc3O2)cc1 (stereo not given) ?
ABCB6 inh 2: 71.0; Granule exo inh: inactive; FGF22 binding: inactive; MT1-MMP act inh: inactive; ABCB6 inh CP1: inactive

Results for CS(=O)(=O)Nc1ccccc1-c1cccc2nccn12 ?
ABCB6 inh 2: 68; Granule exo inh: inactive; FGF22 binding: inactive; MT1-MMP act inh: inactive; ABCB6 inh CP1: inactive

Results for O=C(C1CCN(S(=O)(=O)c2c(Cl)cccc2Cl)CC1)N1CCCCCCC1 ?
ABCB6 inh 2: 72; Granule exo inh: inactive; DAGLB inh: inactive; VLA-4 inh: inactive; FGF22 binding: inactive; MT1-MMP act inh: inactive; ABCB6 inh CP1: inactive

How did C=CC[C@H](CC(=O)N(CCO)Cc1ccccc1)C(=O)N[C@@H](C)COC(=O)[C@H](CC=C)CC(=O)OC(C)(C)C do in these assays?
ABCB6 inh 2: inactive; Granule exo inh: inactive; DAGLB inh: inactive; VLA-4 inh: inactive; FGF22 binding: inactive; MT1-MMP act inh: inactive

How did O=C(Cn1sc2ccccc2c1=O)Nc1ccccc1 do in these assays?
ABCB6 inh 2: inactive; Granule exo inh: inactive; DAGLB inh: inactive; FGF22 binding: inactive; MT1-MMP act inh: inactive

How did Cc1ccc2nc(-c3ccc(NC(=O)CSCC(=O)O)cc3)sc2c1 do in these assays?
ABCB6 inh 2: inactive; Granule exo inh: inactive; DAGLB inh: inactive; VLA-4 inh: inactive; FGF22 binding: inactive; MT1-MMP act inh: inactive

What do the screens show for `COc1ccc(OC)c(S(=O)(=O)NC(=O)C2(C)CCN2C(=O)Cc2ccccc2Cl)c1` (stereo not given)?
ABCB6 inh 2: inactive; Granule exo inh: inactive; FGF22 binding: inactive; MT1-MMP act inh: inactive; ABCB6 inh CP1: inactive

Results for COc1ccc(NC(=O)Cc2ccc(Cl)cc2)cc1NC(=O)c1ccco1 ?
ABCB6 inh 2: 60; Granule exo inh: inactive; DAGLB inh: inactive; VLA-4 inh: inactive; MT1-MMP act inh: inactive; ABCB6 inh CP1: inactive

How did O=C(/C=C/c1ccc(-c2ccccc2[N+](=O)[O-])o1)c1ccc(Br)cc1 do in these assays?
ABCB6 inh 2: inactive; Granule exo inh: inactive; DAGLB inh: inactive; VLA-4 inh: inactive; MT1-MMP act inh: inactive

How did CC1(C(=O)NS(=O)(=O)c2ccccc2C(F)(F)F)CCN1C(=O)C1CCCCC1 (stereo not given) do in these assays?
ABCB6 inh 2: 62; Granule exo inh: inactive; FGF22 binding: inactive; MT1-MMP act inh: inactive; ABCB6 inh CP1: inactive

How did COc1ccc(C(=O)CC(=O)c2ccccc2O)cc1 do in these assays?
ABCB6 inh 2: inactive; Granule exo inh: inactive; DAGLB inh: inactive; VLA-4 inh: inactive; FGF22 binding: inactive; MT1-MMP act inh: inactive

Results for Cn1nc(C(=O)N2CCN(S(=O)(=O)c3ccc(Cl)cc3)CC2)c2ccccc2c1=O ?
ABCB6 inh 2: inactive; Granule exo inh: inactive; DAGLB inh: inactive; FGF22 binding: inactive; MT1-MMP act inh: inactive

Results for O=c1c2c3c(sc2nc(NCCO)n1CCc1ccccc1)CCCCC3 ?
ABCB6 inh 2: inactive; Granule exo inh: inactive; DAGLB inh: inactive; VLA-4 inh: inactive; MT1-MMP act inh: inactive

What do the screens show for `COc1ccccc1-[n+]1c(C)cc(/C=C2\Sc3ccccc3N2C)cc1C`?
ABCB6 inh 2: inactive; Granule exo inh: inactive; DAGLB inh: inactive; VLA-4 inh: inactive; FGF22 binding: inactive; MT1-MMP act inh: inactive

What do the screens show for `COC(=O)c1ccc(Sc2ccc(C)cc2)c(N)c1`?
ABCB6 inh 2: inactive; Granule exo inh: inactive; DAGLB inh: inactive; VLA-4 inh: inactive; FGF22 binding: inactive; MT1-MMP act inh: inactive

What do the screens show for `COCCn1c(SCC(=O)Nc2ccccc2)nc2c(oc3ccccc32)c1=O`?
ABCB6 inh 2: inactive; Granule exo inh: inactive; DAGLB inh: inactive; VLA-4 inh: inactive; FGF22 binding: inactive; MT1-MMP act inh: inactive

How did CCN(CC)c1ccc(C(=O)OCC(=O)N(C)Cc2ccccc2)cc1 do in these assays?
ABCB6 inh 2: 65; Granule exo inh: inactive; DAGLB inh: inactive; VLA-4 inh: inactive; FGF22 binding: inactive; MT1-MMP act inh: inactive; ABCB6 inh CP1: inactive

What do the screens show for `COc1ccc(OCC(=O)NCCCCCCNC(=O)COc2ccc(OC)cc2)cc1`?
ABCB6 inh 2: inactive; Granule exo inh: inactive; DAGLB inh: inactive; VLA-4 inh: inactive; FGF22 binding: inactive; MT1-MMP act inh: inactive

What do the screens show for `NC(N)=Nc1nc(CSCC/C(N)=N/S(N)(=O)=O)cs1`?
ABCB6 inh 2: 72; Granule exo inh: inactive; DAGLB inh: inactive; VLA-4 inh: inactive; FGF22 binding: inactive; MT1-MMP act inh: inactive; ABCB6 inh CP1: inactive

Results for CCCC(=O)Nc1nc(-c2ccc(Cl)s2)cs1 ?
ABCB6 inh 2: inactive; Granule exo inh: inactive; DAGLB inh: inactive; VLA-4 inh: inactive; FGF22 binding: inactive; MT1-MMP act inh: inactive

What do the screens show for `Cc1ccc(S(=O)(=O)Cn2cnnn2)cc1`?
ABCB6 inh 2: 60; Granule exo inh: inactive; DAGLB inh: inactive; VLA-4 inh: inactive; MT1-MMP act inh: inactive; ABCB6 inh CP1: inactive

What do the screens show for `COc1ccccc1NC1=C(Cl)C(=O)OC1OC(=O)c1ccco1` (stereo not given)?
ABCB6 inh 2: inactive; Granule exo inh: inactive; DAGLB inh: inactive; VLA-4 inh: inactive; FGF22 binding: inactive; MT1-MMP act inh: inactive

Results for N#CCCSCc1ccc(C(=O)O)o1 ?
ABCB6 inh 2: 68.0; Granule exo inh: inactive; DAGLB inh: inactive; VLA-4 inh: inactive; MT1-MMP act inh: inactive; ABCB6 inh CP1: inactive
